Test results taken from ChEMBL document CHEMBL1138544, “Solution-phase parallel synthesis and evaluation of anticonvulsant activity of N-substituted-3,4-dihydroisoquinoline-2(1H)-carboxamides” (2009).

Legend:
Mus musculus [1] = experiment: Anticonvulsant activity against audiogenic clonus seizures in ip dosed DBA/2 mouse epilepsy model administered 30 mins before auditory simulation; type: functional; settings: DBA/2, ip
Procedure, shortened: (§1)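 DBA/2 mice (sound-seizure susceptible), 8e12 g, 22e25 days old, either sex, groups of 10. Vehicle or each dose given 30 min before auditory stimulation. Latency to and incidence of each seizure phase scored. ED50 for each phase taken from dose-response curves fitted by the Litchfield and Wilcoxon method.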

Mus musculus [2] = experiment: Anticonvulsant activity against audiogenic tonus seizures in ip dosed DBA/2 mouse epilepsy model administered 30 mins before auditory simulation; type: functional; settings: DBA/2, ip; procedure, shortened: as §1

COc1cc2c(cc1OC)C(c1ccc(Br)cc1)N(C(=O)CN1CCCCC1)CC2 (centres undefined) was tested. Which ED50 (Mus musculus [1]) did it give?
The ED50 was 5.99 mg/kg.

And the ED50 (Mus musculus [2])?
Its ED50 is 3.86 mg/kg.

How did the ED50 (Mus musculus [1]) turn out when CCNC(=O)N1CCc2cc(OC)c(OC)cc2C1c1ccccc1 (centres undefined) was run?
Its ED50 is 32.5 mg/kg.

What about the ED50 (Mus musculus [2]) of the same compound?
The ED50 was 11.9 mg/kg.

Which ED50 (Mus musculus [1]) does the source give for CCNC(=O)N1CCc2cc(OC)c(OC)cc2C1c1ccc(Cl)cc1 (centres undefined) here?
The ED50 was 30.4 mg/kg.

And the ED50 (Mus musculus [2])?
The ED50 was 14.2 mg/kg.

Which results are given for CCNC(=O)N1CCc2cc(OC)c(OC)cc2C1c1ccc(F)cc1 (centres undefined)?
ED50 (Mus musculus [1]): > 35 mg/kg; ED50 (Mus musculus [2]): > 35 mg/kg

CCCCNC(=O)N1CCc2cc(OC)c(OC)cc2C1c1ccc(Cl)cc1 (centres undefined) was tested. Which ED50 (Mus musculus [1]) did it give?
The ED50 was greater than 35 mg/kg.

What about the ED50 (Mus musculus [2]) of the same compound?
Its ED50 is 16.5 mg/kg.

What does the source list for CCCCNC(=O)N1CCc2cc(OC)c(OC)cc2C1c1ccc(F)cc1 (centres undefined)?
ED50 (Mus musculus [1]): > 35 mg/kg; ED50 (Mus musculus [2]): 13.7 mg/kg

With COc1cc2c(cc1OC)C(c1ccccc1)N(C(=O)NC(C)(C)C)CC2 (centres undefined) as the compound, how does the ED50 (Mus musculus [1]) read?
Its ED50 is 27.5 mg/kg.

And the ED50 (Mus musculus [2])?
The ED50 was 13.9 mg/kg.

Which results are given for COc1cc2c(cc1OC)C(c1ccc(Cl)cc1)N(C(=O)NC1CCCC1)CC2 (centres undefined)?
ED50 (Mus musculus [1]): > 35 mg/kg; ED50 (Mus musculus [2]): 12.1 mg/kg

For COc1cc2c(cc1OC)C(c1ccc(F)cc1)N(C(=O)NC(C)C)CC2 (centres undefined), which ED50 (Mus musculus [1]) is on record?
Its ED50 is greater than 35 mg/kg.

What about the ED50 (Mus musculus [2]) of the same compound?
Its ED50 is 17.3 mg/kg.

Which results are given for CCCCNC(=O)N1CCc2cc(OC)c(OC)cc2C1c1ccccc1 (centres undefined)?
ED50 (Mus musculus [1]): 31.7 mg/kg; ED50 (Mus musculus [2]): 11 mg/kg

Which ED50 (Mus musculus [1]) does the source give for COc1cc2c(cc1OC)C(c1ccc(Br)cc1)N(C(=O)NC(C)(C)C)CC2 (centres undefined) here?
The ED50 was greater than 35 mg/kg.

What about the ED50 (Mus musculus [2]) of the same compound?
Its ED50 is 16.9 mg/kg.

COc1cc2c(cc1OC)C(c1ccccc1)N(C(=O)NC1CCCCC1)CC2 (centres undefined) was tested. Which ED50 (Mus musculus [1]) did it give?
The ED50 was 26.9 mg/kg.

And the ED50 (Mus musculus [2])?
Its ED50 is 9.38 mg/kg.

Which results are given for CCCCNC(=O)N1CCc2cc(OC)c(OC)cc2C1c1ccc(Br)cc1 (centres undefined)?
ED50 (Mus musculus [1]): > 35 mg/kg; ED50 (Mus musculus [2]): 15.5 mg/kg

COc1cc2c(cc1OC)C(c1ccc(Cl)cc1)N(C(=O)NC(C)(C)C)CC2 (centres undefined) was tested. Which ED50 (Mus musculus [1]) did it give?
Its ED50 is 30.6 mg/kg.

And the ED50 (Mus musculus [2])?
The ED50 was 13.8 mg/kg.

What does the source list for COc1cc2c(cc1OC)C(c1ccccc1)N(C(=O)NC1CCCC1)CC2 (centres undefined)?
ED50 (Mus musculus [1]): > 35 mg/kg; ED50 (Mus musculus [2]): 15.1 mg/kg

With COc1cc2c(cc1OC)C(c1ccc(Br)cc1)N(C(=O)NC1CCCCC1)CC2 (centres undefined) as the compound, how does the ED50 (Mus musculus [1]) read?
Its ED50 is greater than 35 mg/kg.

And the ED50 (Mus musculus [2])?
Its ED50 is 19.3 mg/kg.

Which ED50 (Mus musculus [1]) does the source give for CCCNC(=O)N1CCc2cc(OC)c(OC)cc2C1c1ccc(Cl)cc1 (centres undefined) here?
The ED50 was greater than 35 mg/kg.

What about the ED50 (Mus musculus [2]) of the same compound?
The ED50 was 23.4 mg/kg.

CCCNC(=O)N1CCc2cc(OC)c(OC)cc2C1c1ccc(F)cc1 (centres undefined) was tested. Which ED50 (Mus musculus [1]) did it give?
The ED50 was greater than 35 mg/kg.

And the ED50 (Mus musculus [2])?
Its ED50 is 26.9 mg/kg.

COc1cc2c(cc1OC)C(c1ccccc1)N(C(=O)NC(C)C)CC2 (centres undefined) was tested. Which ED50 (Mus musculus [1]) did it give?
Its ED50 is greater than 35 mg/kg.

What about the ED50 (Mus musculus [2]) of the same compound?
The ED50 was greater than 35 mg/kg.

COc1cc2c(cc1OC)C(c1ccc(Cl)cc1)N(C(=O)NC1CCCCC1)CC2 (centres undefined) was tested. Which ED50 (Mus musculus [1]) did it give?
Its ED50 is greater than 35 mg/kg.

And the ED50 (Mus musculus [2])?
Its ED50 is 14.2 mg/kg.

With COc1cc2c(cc1OC)C(c1ccc(Br)cc1)N(C(=O)NC1CCCC1)CC2 (centres undefined) as the compound, how does the ED50 (Mus musculus [1]) read?
The ED50 was greater than 35 mg/kg.

And the ED50 (Mus musculus [2])?
The ED50 was 14.7 mg/kg.

With COc1cc2c(cc1OC)C(c1ccc(Cl)cc1)N(C(=O)NC(C)C)CC2 (centres undefined) as the compound, how does the ED50 (Mus musculus [1]) read?
Its ED50 is greater than 35 mg/kg.

And the ED50 (Mus musculus [2])?
The ED50 was 26.1 mg/kg.

COc1cc2c(cc1OC)C(c1ccc(F)cc1)N(C(=O)NC1CCCC1)CC2 (centres undefined) was tested. Which ED50 (Mus musculus [1]) did it give?
The ED50 was 27.7 mg/kg.

What about the ED50 (Mus musculus [2]) of the same compound?
The ED50 was 7.24 mg/kg.

For COc1cc2c(cc1OC)C(c1ccc(Br)cc1)N(C(=O)NC(C)C)CC2 (centres undefined), which ED50 (Mus musculus [1]) is on record?
Its ED50 is greater than 35 mg/kg.

What about the ED50 (Mus musculus [2]) of the same compound?
Its ED50 is 23.6 mg/kg.

With COc1cc2c(cc1OC)C(c1ccc(F)cc1)N(C(=O)NC(C)(C)C)CC2 (centres undefined) as the compound, how does the ED50 (Mus musculus [1]) read?
The ED50 was greater than 35 mg/kg.

What about the ED50 (Mus musculus [2]) of the same compound?
The ED50 was 18.7 mg/kg.

Which results are given for CCCNC(=O)N1CCc2cc(OC)c(OC)cc2C1c1ccc(Br)cc1 (centres undefined)?
ED50 (Mus musculus [1]): > 35 mg/kg; ED50 (Mus musculus [2]): 31.2 mg/kg

Which results are given for COc1cc2c(cc1OC)C(c1ccc(F)cc1)N(C(=O)NC1CCCCC1)CC2 (centres undefined)?
ED50 (Mus musculus [1]): > 35 mg/kg; ED50 (Mus musculus [2]): > 35 mg/kg

For CCNC(=O)N1CCc2cc(OC)c(OC)cc2C1c1ccc(Br)cc1 (centres undefined), which ED50 (Mus musculus [1]) is on record?
The ED50 was greater than 35 mg/kg.

And the ED50 (Mus musculus [2])?
Its ED50 is greater than 35 mg/kg.

What does the source list for CCCNC(=O)N1CCc2cc(OC)c(OC)cc2C1c1ccccc1 (centres undefined)?
ED50 (Mus musculus [1]): > 35 mg/kg; ED50 (Mus musculus [2]): 18.1 mg/kg

Which ED50 (Mus musculus [1]) does the source give for COc1cc2c(cc1OC)C(c1ccc(Cl)cc1)N(C(C)=O)CC2 (centres undefined) here?
The ED50 was 2.25 mg/kg.

And the ED50 (Mus musculus [2])?
The ED50 was 1.22 mg/kg.

NCC1(CC(=O)O)CCCCC1 [GABAPENTIN] was tested. Which ED50 (Mus musculus [1]) did it give?
Its ED50 is greater than 35 mg/kg.

What about the ED50 (Mus musculus [2]) of the same compound?
Its ED50 is 21.5 mg/kg.

Which ED50 (Mus musculus [1]) does the source give for CCCC(CCC)C(=O)O [VALPROIC ACID] here?
Its ED50 is 20.3 mg/kg.

And the ED50 (Mus musculus [2])?
Its ED50 is 9.9 mg/kg.
